Measured values taken from PMC3984342 (mAbs, 2013).
Read-outs that look alike come from different tables or passages of the source.

Legend:
[1] = METH alone, no antibody; ref Riviere et al.[21]; cited from earlier work
[2] = Ch-mAb7F9 pharmacokinetics in rats; assay type: in vivo, Male, Sprague Dawley rats; conditions: for ClT / Vdss / t1/2λz: rat
Method in brief: (§1)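 Male Sprague Dawley rats (n = 12/group), housed individually, got a single IV antibody dose via tail vein over about 2 min. The dose was ultracentrifuged (~100,000 g, 1 h, 5 °C) and diluted in PBS (15 mM sodium phosphate, 150 mM NaCl). METH 1 mg/kg (in 0.9% NaCl) or saline was given SC 24 h later. Six tail-vein samples were drawn over 3 wk. Non-compartmental sparse-sampling analysis used mean concentration per time point: ClT = D/AUC, Vdss = D·AUMC/AUC², […].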

[3] = Preliminary surface plasmon resonance study of on-off rates; assay type: binding; conditions: data not shown
[4] = Prediction of human elimination half-life from rat values; parameters: species or system humans; conditions: extrapolated from rat: human ClT about one-third of rat, similar Vdss
[5] = Isothermal titration calorimetry; assay type: binding
Method in brief: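 For isothermal titration calorimetry, 86 μM METH was titrated into 5 μM antibody at 307 rpm. Each run had 28 injections of 10 μL, spaced 200 s, at 37 °C in PBS pH 6.5. A one-site model gave N, ΔH, ΔS and the association constant (the reciprocal of KD). Activity was derived from N and molecular weights, with 2.07 μg METH/mg mAb taken as 100% active.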

[6] = Modified radioimmunoassay; assay type: binding; conditions: modified RIA, [3H]-METH tracer, complete inhibition curve
[7] = GLP in vivo rat toxicology study
[8] = METH pharmacokinetics in rats after anti-METH mAb treatment; assay type: in vivo, Male, Sprague Dawley rats; conditions: rat
Method in brief: as §1

[9] = GLP human tissue cross-reactivity study; conditions: human tissues, results not shown
[10] = assay type: in vivo, Male, Sprague Dawley rats; conditions: rats, single antibody dose, throughout the study
Method in brief: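 Body weights and general health observations were recorded for each rat throughout the 3-week study after the single IV antibody dose and 24-h SC challenge. Body weight and hematocrit are given as mean ± standard deviation.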

[11] = ch-mAb7F9 15 mg/kg IV, saline challenge
[12] = ch-mAb7F9 15 mg/kg IV, with METH 1 mg/kg SC 24 h later
[13] = ch-mAb7F9 150 mg/kg IV, saline challenge
[14] = ch-mAb7F9 150 mg/kg IV, with METH 1 mg/kg SC 24 h later

Molecule: (+)-methamphetamine
- METH ClT [1]: 181400 mL/day/kg
- METH Vdss [1]: 9 L/kg
- METH t1/2λz [1]: 1.1 h

B1: ch-mAb7F9: human-mouse chimeric anti-METH monoclonal antibody; mAb7F9 variable region joined to human IgG2κ constant domains (antibody, V domains shown)
VH: EIQLQQSGPELGKPGASVKVSCRASGFSFADYYIYWVKQSHGKSLELIGYIDPFNGGDTYNQIFKGKATLTVDKSSSTAFMYLNSLTSEDSAVYYCAAFRNPSFDFWGQGTTLTVSS
VL: QIVLIQSPPIMSASPGEKVTLTCSASSSVSSRYLYWYQQKPGSSPKLWIYGTSNLASGVPARFSGSGSGTSFSLTISSMEAEDAASYFCHQWSSFPFTFGSGTKLEIK
- ClT [2, 11]: 6.9 mL/day/kg
- Vdss [2, 11]: 0.1084 L/kg
- t1/2λz [2, 11]: 262 h
- ClT [2, 12]: 6.1 mL/day/kg
- Vdss [2, 12]: 0.1151 L/kg
- t1/2λz [2, 12]: 314 h
- ClT [2, 13]: 6.5 mL/day/kg
- Vdss [2, 13]: 0.1083 L/kg
- t1/2λz [2, 13]: 276 h
- ClT [2, 14]: 7.6 mL/day/kg
- Vdss [2, 14]: 0.1082 L/kg
- t1/2λz [2, 14]: 235 h
- t1/2λz (range over groups) ([2]; rats, current studies, 15 and 150 mg/kg): 240 to 312 h
- on-off rates of METH binding [3]: both reactions are fast
- predicted t1/2λz in humans [4]: ≤ 3 wk
- average activity (capacity for binding METH per quantity of mAb) ([5]; first GMP-compliant lot, converted from ITC stoichiometry): 1.96 μg METH bound per mg mAb
- Kd ([5]; read-out: KD (ITC, average), ITC, 37 °C, PBS pH 6.5): 49 nM
- Kd [6]: 6.9 nM
- elimination half-life ([7]; GLP rat toxicology study, samples for 56 d, results not shown): 190 to 288 h
- no-observed-adverse-effect level, NOAEL ([7]; rat, single doses, GLP): 400 mg/kg
- decrease of METH clearance compared with mAb7F9 ([8]; 150 mg/kg mAb dose): approximately 50%
- METH ClT ([8]; METH 1 mg/kg SC 24 h after mAb 15 mg/kg IV): 13800 mL/day/kg
- METH ClT ([8]; METH 1 mg/kg SC 24 h after mAb 150 mg/kg IV): 926 mL/day/kg
- decrease of METH Vdss compared with METH alone ([8]; ch-mAb7F9 15 mg/kg): ~ 5 fold
- increase in METH t1/2λz compared with METH alone ([8]; ch-mAb7F9 15 mg/kg): 2.1 fold
- decrease of METH ClT compared with METH alone ([8]; ch-mAb7F9 15 mg/kg (low dose)): 13 fold
- decrease of METH Vdss compared with METH alone ([8]; ch-mAb7F9 150 mg/kg): ~25 fold
- increase in METH t1/2λz compared with METH alone ([8]; ch-mAb7F9 150 mg/kg): 5.9 fold
- decrease of METH ClT compared with METH alone ([8]; ch-mAb7F9 150 mg/kg (high dose)): 196 fold
- tissue staining [9]: the staining was cytoplasmic
- health changes (eating behavior, body weight) [10]: no significant health changes
